Results on three compounds are retold here after ChEMBL document CHEMBL4402517, “Rational modification of Mannich base-type derivatives as novel antichagasic compounds: Synthesis, in vitro and in vivo evaluation” (Bioorg Med Chem, 2019).

Each structure is given as a SMILES string. Active and inactive are the calls of the source. The rule behind the calls is not given here.

A short description of data set [1]: Toxicity in BALB/c mouse infected with Trypanosoma cruzi MHOM/Pe/2011/Arequipa;DTU 5 bloodstream trypomastigote assessed as change in serum urea level in chronic phase at 20 mg/kg/day, po administered for 5 consecutive days starting from day 70 post infection and measured at day 76 post infection relative to control. Format: organism-based. To be noted: in vivo.

Data set [2] can be described thus: Toxicity in BALB/c mouse infected with Trypanosoma cruzi MHOM/Pe/2011/Arequipa;DTU 5 bloodstream trypomastigote assessed as change in serum urea level in chronic phase at 20 mg/kg/day, po administered for 5 consecutive days starting from day 70 post infection measured on day 100 post infection relative to control. As to conditions: in vivo. It counts as organism-based.

Data set [3] deals with Trypanosoma cruzi. The data set is described as follows: Antitrypanosomal activity against Trypanosoma cruzi MHOM/Pe/2011/Arequipa;DTU 5 epimastigote assessed as effect on parasite glycolytic pathway by measuring decrease in succinate excretion at IC50 after 72 hrs by H NMR method relative to control. It counts as functional. The arrangement: scale not given: the % may be the effect or the level left. Put shortly:
(§1)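 Cells were spun at 800 × g for 10 min and culture supernatants analysed by 1H NMR. Catabolite peaks were expressed as % variation versus untreated parasites.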

A short description of data set [4]: Toxicity in BALB/c mouse infected with Trypanosoma cruzi MHOM/Pe/2011/Arequipa;DTU 5 bloodstream trypomastigote assessed as increase in serum total bilirubin level in acute phase at 20 mg/kg/day, po administered for 5 consecutive days and measured on day 100 post infection by biochemical analysis relative to control. It counts as organism-based. As to conditions: in vivo.

Data set [5] is described as follows: Mutagenecity against Salmonella typhimurium TA 100 assessed as number of colonies at 22.2 ug/plate in absence of Sprague-Dawley rat S9 with metabolic activation ug/plate measured after 48 hrs by Ames test (reference value: 35.7 +/- 0.6). Format: toxicity. As to conditions: salmonella enterica subsp. enterica serovar typhimurium, s9, 48 h.
The nature of data set [6]: Mutagenecity against Salmonella typhimurium TA 102 assessed as number of colonies at 66.7 ug/plate in absence of Sprague-Dawley rat S9 with metabolic activation measured after 48 hrs by Ames test (reference value: 78.7 +/- 7.8). Format: toxicity. To be noted: salmonella enterica subsp. enterica serovar typhimurium, s9, 48 h.
Data set [7] in a line: Mutagenecity against Salmonella typhimurium TA 100 assessed as number of colonies at 66.7 ug/plate in absence of Sprague-Dawley rat S9 with metabolic activation measured after 48 hrs by Ames test (reference value: 35.7 +/- 0.6). Format: toxicity. To be noted: salmonella enterica subsp. enterica serovar typhimurium, s9, 48 h.
In data set [8] the test system is Trypanosoma cruzi. The data set is described as follows: Antitrypanosomal activity against Trypanosoma cruzi MHOM/Pe/2011/Arequipa;DTU 5 bloodstream trypomastigote infected in BALB/c mouse assessed as reduction in parasitemia […] at 20 mg/kg/day, po administered for 5 consecutive days starting from day 8 post infection measured every 2 to 3 days starting from day 7 post infection by Neubauer chamber relative to untreated control. Format: functional. Also on record: scale not given: the % may be the effect or the level left. Put shortly: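 Female BALB/c mice (three per group) were infected i.p. with 5 × 10^5 Arequipa bloodstream trypomastigotes, with parasitemia confirmed on day 7 pi. Oral dosing was 20 mg/kg/day on days 8–12 pi in 5% DMSO/0.5% HPMC; controls received vehicle. Bloodstream trypomastigotes were counted through the acute phase until day 48 pi.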

Data set [9] in a line: Mutagenecity against Salmonella typhimurium TA1535 assessed as number of colonies at 7.4 ug/plate in absence of Sprague-Dawley rat S9 measured after 48 hrs by Ames test (reference value: 13.3 +/- 2.5). It counts as toxicity. To be noted: salmonella enterica subsp. enterica serovar typhimurium, s9, 48 h. For orientation: The Ames test detects mutagens through reverse mutation in bacteria.

Data set [10] is described as follows: Mutagenecity against Salmonella typhimurium TA1535 assessed as number of colonies at 200 ug/plate in absence of Sprague-Dawley rat S9 measured after 48 hrs by Ames test (reference value: 13.3 +/- 2.5). It counts as toxicity. To be noted: salmonella enterica subsp. enterica serovar typhimurium, s9, 48 h.
The test system of data set [11] is Trypanosoma cruzi. In words: Antitrypanosomal activity against Trypanosoma cruzi MHOM/Pe/2011/Arequipa;DTU 5 bloodstream trypomastigotes infected in BALB/c mouse assessed as decrease in splenomegaly in acute phase at 20 mg/kg/day, po administered for 5 consecutive days starting from day 8 post infection relative to untreated control. Format: functional. The arrangement: scale not given: the % may be the effect or the level left. The method, boiled down:
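Female BALB/c mice (three per group) were infected i.p. with 5 × 10^5 Arequipa trypomastigotes and dosed orally at 20 mg/kg/day for 5 days in 5% DMSO/0.5% HPMC. Controls were uninfected and vehicle-only groups. At the end of the experiment spleens were weighed and expressed as % of body weight.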

The nature of data set [12]: Mutagenecity against Salmonella typhimurium TA97a assessed as number of colonies at 200 ug/plate in presence of Sprague-Dawley rat S9 with metabolic activation measured after 48 hrs by Ames test (reference value: 55 +/- 7.1). To be noted: salmonella enterica subsp. enterica serovar typhimurium, s9, 48 h. It counts as toxicity, subcellular.
Data set [13] is described as follows: Mutagenecity against Salmonella typhimurium TA1535 assessed as number of colonies at 200 ug/plate in presence of Sprague-Dawley rat S9 measured after 48 hrs by Ames test (reference value: 5 +/- 3.6). Format: toxicity, subcellular. To be noted: salmonella enterica subsp. enterica serovar typhimurium, s9, 48 h.
Data set [14] can be described thus: Toxicity in BALB/c mouse infected with Trypanosoma cruzi MHOM/Pe/2011/Arequipa;DTU 5 bloodstream trypomastigote assessed as change in serum uric acid level in chronic phase at 20 mg/kg/day, po administered for 5 consecutive days starting from day 70 post infection measured on day 100 post infection relative to control. As to conditions: in vivo. Format: organism-based.

A short description of data set [15]: Mutagenecity against Salmonella typhimurium TA 100 assessed as number of colonies at 22.2 ug/plate in presence of Sprague-Dawley rat S9 with metabolic activation e measured after 48 hrs by Ames test (reference value: 47.3 +/- 5.7). It counts as toxicity, subcellular. To be noted: salmonella enterica subsp. enterica serovar typhimurium, s9, 48 h.
Data set [16] in a line: Mutagenecity against Salmonella typhimurium TA 100 assessed as number of colonies at 200 ug/plate in presence of Sprague-Dawley rat S9 with metabolic activation measured after 48 hrs by Ames test (reference value: 47.3 +/- 5.7). It counts as toxicity, subcellular. To be noted: salmonella enterica subsp. enterica serovar typhimurium, s9, 48 h.
The nature of data set [17]: Mutagenecity against Salmonella typhimurium TA 102 assessed as number of colonies at 66.7 ug/plate in presence of Sprague-Dawley rat S9 with metabolic activation measured after 48 hrs by Ames test (reference value: 72 +/- 1). As to conditions: salmonella enterica subsp. enterica serovar typhimurium, s9, 48 h. Format: toxicity, subcellular.
Data set [18] is described as follows: Mutagenecity against Salmonella typhimurium TA97a assessed as number of colonies at 200 ug/plate in absence of Sprague-Dawley rat S9 […] measured after 48 hrs by Ames test ( Rvb = 37 +/- 6.5). Format: toxicity. As to conditions: salmonella enterica subsp. enterica serovar typhimurium, s9, 48 h.
The nature of data set [19]: Mutagenecity against Salmonella typhimurium TA98 assessed as number of colonies at 200 ug/plate in presence of Sprague-Dawley rat S9 measured after 48 hrs by Ames test (reference value: 4 +/- 2). As to conditions: salmonella enterica subsp. enterica serovar typhimurium, s9, 48 h. Format: toxicity, subcellular.
A short description of data set [20]: Mutagenecity against Salmonella typhimurium TA97a assessed as number of colonies at 66.7 ug/plate in presence of Sprague-Dawley rat S9 with metabolic activation measured after 48 hrs by Ames test (reference value: 55 +/- 7.1). To be noted: salmonella enterica subsp. enterica serovar typhimurium, s9, 48 h. It counts as toxicity, subcellular.
Data set [21] has as its system Trypanosoma cruzi. In words: Antitrypanosomal activity against Trypanosoma cruzi MHOM/Pe/2011/Arequipa;DTU 5 epimastigote assessed as effect on parasite glycolytic pathway by measuring change in succinate excretion after 72 hrs by H NMR method. Format: functional, organism-based. Put shortly:
as §1

The nature of data set [22]: Toxicity in BALB/c mouse infected with Trypanosoma cruzi MHOM/Pe/2011/Arequipa;DTU 5 bloodstream trypomastigote assessed as increase in serum aspartate aminotransferase level in chronic phase at 20 mg/kg/day, po administered for 5 consecutive days starting from day 70 post infection and measured at day 76 post infection relative to control. It counts as organism-based. As to conditions: in vivo.

Data set [23] is described as follows: Toxicity in BALB/c mouse infected with Trypanosoma cruzi MHOM/Pe/2011/Arequipa;DTU 5 bloodstream trypomastigote assessed as change in serum creatine kinase muscle to brain ratio level in acute phase at 20 mg/kg/day, po administered for 5 consecutive days starting from day 8 post infection and measured on day 100 post infection by biochemical analysis relative to control. Format: organism-based. To be noted: in vivo.

For the compound `O=C(CCN1CCN(c2ccc(C(F)(F)F)cc2)CC1)c1ccc(O)cc1`, the Activity in data set [1] is above 10%; in data set [2], above 10%; with Trypanosoma cruzi [3] it was 80%; in data set [4], above 40%.
As for `O=C(CCN1CCN(c2ccc(Cl)cc2)CC1)c1ccc(O)cc1`, the Activity was 34.3 in [5]; 73.3 in [6]; 38 in [7]; 70% in the data set on Trypanosoma cruzi [8]; 2.3 in [9]; 4 in data set [10]. Further, the Activity is given as 44% with Trypanosoma cruzi [11]; 41 in data set [12]; 7 in [13]; above 10% in [14]; 47.3 in data set [15]; 42.3 in data set [16]. In addition, the Activity in data set [17] is 72.3; in [18], 32.3; in data set [19], 2.7; in [20] it was 44.
As to `O=C(Cn1ccnc1[N+](=O)[O-])NCc1ccccc1` [BENZNIDAZOLE], the outcome in the data set on Trypanosoma cruzi [21] was Active. Moreover, the Activity result is recorded as “<= 10%” in [22] and above 10% in [23].
